Legend:
[1] = tested on: A549; experiment: Anticancer activity against human A549 cells after 72 hrs by MTT assay; assay type: functional, cell-based; conditions: A549, 72 h
Method in brief: (§1)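 Cells seeded at 3000/well and grown 24 h: A549 in F12-K, BGC-823, KB and BEL-7402 in RPMI 1640, all with 10% FBS at 37 °C in 5% CO2. Drug added at 10 concentrations from 4×10^-4 to 1×10^-7 M and incubated 72 h. MTT added for 4 h at 37 °C, then SDS/isobutanol/HCl lysis overnight. A570 read. IC50 from three independent tests.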

[2] = tested on: KB; experiment: Anticancer activity against human KB cells after 72 hrs by MTT assay; assay type: functional, cell-based; method in brief: as §1
[3] = tested on: Bel-7402; experiment: Anticancer activity against human Bel7402 cells after 72 hrs by MTT assay; assay type: functional, cell-based; conditions: Bel-7402, 72 h; method in brief: as §1
[4] = tested on: BGC-823; experiment: Anticancer activity against human BGC823 cells after 72 hrs by MTT assay; assay type: functional, cell-based; conditions: BGC-823, 72 h; method in brief: as §1
[5] = Toxicity in intragastrically administered Kunming mouse after 14 days; assay type: organism-based; conditions: in vivo, po
[6] = tested on: A549; experiment: Induction of apoptosis in human A549 cells assessed as early apoptotic cells at 30 uM after 48 hrs by annexin-V/propidium iodide based FACS analysis; assay type: functional
Method in brief: (§2)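 A549 cells (F12-K, 10% FBS, 37 °C, 5% CO2) treated at 0, 10, 15 or 30 μM for 24 or 48 h, then trypsinized and resuspended in PBS. Stained with Annexin V-FITC/PI kit and analysed by flow cytometry. Early apoptotic cells counted in the Q4 quadrant.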

[7] = tested on: A549; experiment: Induction of apoptosis in human A549 cells assessed as late apoptotic cells at 10 uM after 48 hrs by annexin-V/propidium iodide based FACS analysis; assay type: functional
Method in brief: (§3)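 A549 cells grown in F12-K with 10% FBS at 37 °C under 5% CO2. Exposed for 24 or 48 h to 0, 10, 15 or 30 μM, then trypsinized, pelleted and stained with Annexin V-FITC/PI for flow cytometry. Late apoptotic cells taken as the Q2 quadrant.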

[8] = tested on: A549; experiment: Induction of apoptosis in human A549 cells assessed as late apoptotic cells at 15 uM after 24 hrs by annexin-V/propidium iodide based FACS analysis; assay type: functional; method in brief: as §3
[9] = tested on: A549; experiment: Induction of apoptosis in human A549 cells assessed as early apoptotic cells at 10 uM after 24 hrs by annexin-V/propidium iodide based FACS analysis; assay type: functional; method in brief: as §2
[10] = tested on: A549; experiment: Induction of apoptosis in human A549 cells assessed as late apoptotic cells at 15 uM after 48 hrs by annexin-V/propidium iodide based FACS analysis; assay type: functional; method in brief: as §3
[11] = tested on: A549; experiment: Induction of apoptosis in human A549 cells assessed as early apoptotic cells at 30 uM after 24 hrs by annexin-V/propidium iodide based FACS analysis; assay type: functional; method in brief: as §2
[12] = tested on: A549; experiment: Induction of apoptosis in human A549 cells assessed as late apoptotic cells at 10 uM after 24 hrs by annexin-V/propidium iodide based FACS analysis; assay type: functional; method in brief: as §3
[13] = tested on: A549; experiment: Induction of apoptosis in human A549 cells assessed as early apoptotic cells at 10 uM after 48 hrs by annexin-V/propidium iodide based FACS analysis; assay type: functional; method in brief: as §2
[14] = tested on: A549; experiment: Induction of apoptosis in human A549 cells assessed as early apoptotic cells at 15 uM after 48 hrs by annexin-V/propidium iodide based FACS analysis; assay type: functional; method in brief: as §2
[15] = tested on: A549; experiment: Induction of apoptosis in human A549 cells assessed as late apoptotic cells at 30 uM after 24 hrs by annexin-V/propidium iodide based FACS analysis; assay type: functional; method in brief: as §3
[16] = tested on: A549; experiment: Induction of apoptosis in human A549 cells assessed as late apoptotic cells at 30 uM after 48 hrs by annexin-V/propidium iodide based FACS analysis; assay type: functional; method in brief: as §3
[17] = tested on: A549; experiment: Induction of apoptosis in human A549 cells assessed as early apoptotic cells at 15 uM after 24 hrs by annexin-V/propidium iodide based FACS analysis; assay type: functional; method in brief: as §2

## O=C(Nc1ccc(Cl)cc1)C(Cl)Cl
[1]
  IC50: 20.4 µM
[2]
  IC50: 60.8 µM
[3]
  IC50: 49.6 µM

## COc1cccc(NC(=O)C(Cl)Cl)c1
[1]
  IC50: 25.8 µM
[2]
  IC50: 57.7 µM
[4]
  IC50: 179 µM
[3]
  IC50: 54.8 µM

## O=C(Nc1ccccc1Cl)C(Cl)Cl
[1]
  IC50: 50.1 µM

## O=C(Nc1ccc(SC(F)(F)F)cc1)C(Cl)Cl
[1]
  IC50: 10.6 µM
[2]
  IC50: 2.08 µM
[4]
  IC50: 203 µM
[3]
  IC50: 3.61 µM

## O=C(Nc1cc(Cl)cc(Cl)c1)C(Cl)Cl
[1]
  IC50: 4.4 µM
[2]
  IC50: 4.53 µM
[4]
  IC50: 60.1 µM
[3]
  IC50: 4.65 µM

## O=C(Nc1cccc(Cl)c1)C(Cl)Cl
[1]
  IC50: 14.8 µM
[5]
  LD50 at 336 h: 4550 mg/kg
[3]
  IC50: 44.5 µM

## O=C(Nc1ccc(I)cc1)C(Cl)Cl
[1]
  IC50: 12.5 µM
[2]
  IC50: 66.2 µM
[4]
  IC50: 222 µM
[3]
  IC50: 11.9 µM

## Cc1ccc(NC(=O)C(Cl)Cl)cc1
[1]
  IC50: 48.9 µM

## O=C(Nc1ccc(Cl)c(Cl)c1)C(Cl)Cl
[1]
  IC50: 5.09 µM
[2]
  IC50: 7.05 µM
[4]
  IC50: 177 µM
[3]
  IC50: 7.37 µM

## C#Cc1cccc(NC(=O)C(Cl)Cl)c1
[1]
  IC50: 11.2 µM
[2]
  IC50: 6.26 µM
[4]
  IC50: 172 µM
[3]
  IC50: 4.74 µM

## N#Cc1cccc(NC(=O)C(Cl)Cl)c1
[1]
  IC50: 66.5 µM
[2]
  IC50: 60.9 µM
[3]
  IC50: 48.4 µM

## O=C(Nc1ccccc1)C(Cl)Cl
[1]
  IC50: 130 µM

## O=C(Nc1ccccc1NC(=O)C(Cl)Cl)C(Cl)Cl
[1]
  IC50: 131 µM

## O=C(Nc1ccc(F)cc1)C(Cl)Cl
[1]
  IC50: 68.4 µM

## O=C(Nc1ccccc1F)C(Cl)Cl
[1]
  IC50: 87.5 µM

## O=C(Nc1cccc(C(F)(F)F)c1)C(Cl)Cl
[1]
  IC50: 12.2 µM
[2]
  IC50: 8.86 µM
[4]
  IC50: 143 µM
[3]
  IC50: 5.97 µM

## O=C(Nc1cccc(I)c1)C(Cl)Cl
[6]
  Activity: 10.6%
[1]
  IC50: 4.76 µM
[7]
  Activity: 17.6%
[8]
  Activity: 19.3%
[9]
  Activity: 10.8%
[2]
  IC50: 5.25 µM
[5]
  LD50 at 336 h: 1120 mg/kg
[10]
  Activity: 22.6%
[11]
  Activity: 15.2%
[12]
  Activity: 8.6%
[13]
  Activity: 7.8%
[14]
  Activity: 8.7%
[15]
  Activity: 20.3%
[4]
  IC50: 58.8 µM
[3]
  IC50: 5.39 µM
[16]
  Activity: 35.6%
[17]
  Activity: 9.2%

## O=C(Nc1cccc(Br)c1)C(Cl)Cl
[1]
  IC50: 7.8 µM
[2]
  IC50: 8.18 µM
[4]
  IC50: 95.3 µM
[3]
  IC50: 7.72 µM

## COc1ccc(NC(=O)C(Cl)Cl)cc1
[1]
  IC50: 80.9 µM
[2]
  IC50: 278 µM
[3]
  IC50: 192 µM

## O=C(Nc1cc(Cl)ccc1Cl)C(Cl)Cl
[1]
  IC50: 12.4 µM
[2]
  IC50: 11.5 µM
[3]
  IC50: 18.2 µM

## O=C(Nc1ccccc1Br)C(Cl)Cl
[1]
  IC50: 37 µM
[2]
  IC50: 67.9 µM
[3]
  IC50: 38.2 µM

## O=C(Nc1ccc([N+](=O)[O-])cc1)C(Cl)Cl
[1]
  IC50: 34.4 µM
[2]
  IC50: 60.6 µM
[4]
  IC50: 190 µM
[3]
  IC50: 29.5 µM

## O=C(Nc1cccc(OC(F)(F)F)c1)C(Cl)Cl
[1]
  IC50: 15.1 µM
[2]
  IC50: 7.41 µM
[4]
  IC50: 142 µM
[3]
  IC50: 10.3 µM

## O=C([O-])C(Cl)Cl.[Na+] [SODIUM DICHLOROACETATE]
[1]
  IC50: 1010 µM
[2]
  IC50: 1420 µM
[4]
  IC50: 1050 µM
[3]
  IC50: 860 µM

## O=C(Nc1ccccc1[N+](=O)[O-])C(Cl)Cl
[1]
  IC50: 198 µM
[2]
  IC50: 253 µM
[3]
  IC50: 194 µM

## O=C(Nc1cccc(S(=O)(=O)c2cccc(NC(=O)C(Cl)Cl)c2)c1)C(Cl)Cl
[1]
  IC50: 5.89 µM
[2]
  IC50: 24 µM
[4]
  IC50: 198 µM
[3]
  IC50: 15.9 µM

## O=C(Nc1ccc(Br)cc1)C(Cl)Cl
[1]
  IC50: 13.7 µM
[2]
  IC50: 21.7 µM
[3]
  IC50: 9.77 µM

## O=C(Nc1cccc(Cl)c1Cl)C(Cl)Cl
[2]
  IC50: 217 µM
[3]
  IC50: 180 µM

## O=C(Nc1cccc([N+](=O)[O-])c1)C(Cl)Cl
[1]
  IC50: 18 µM
[2]
  IC50: 44.7 µM
[4]
  IC50: 123 µM
[3]
  IC50: 15.7 µM

## O=C(Nc1ccc(S(=O)(=O)C(F)(F)F)cc1)C(Cl)Cl
[1]
  IC50: 8.5 µM
[2]
  IC50: 9.71 µM
[4]
  IC50: 146 µM
[3]
  IC50: 72.8 µM

## O=C(Nc1cccc(S(=O)(=O)C(F)(F)F)c1)C(Cl)Cl
[1]
  IC50: 6.53 µM
[2]
  IC50: 20.6 µM
[4]
  IC50: 64 µM
[3]
  IC50: 9.01 µM

## O=C(Nc1cccc(SC(F)(F)F)c1)C(Cl)Cl
[1]
  IC50: 14.1 µM
[2]
  IC50: 4.84 µM
[4]
  IC50: 123 µM
[3]
  IC50: 6.54 µM

## Cc1cccc(NC(=O)C(Cl)Cl)c1
[1]
  IC50: 41.1 µM
